Data set [1] addresses T1, C5a anaphylatoxin chemotactic receptor 1 (Homo sapiens) (UniProt P21730).
T1 sequence (whole entry): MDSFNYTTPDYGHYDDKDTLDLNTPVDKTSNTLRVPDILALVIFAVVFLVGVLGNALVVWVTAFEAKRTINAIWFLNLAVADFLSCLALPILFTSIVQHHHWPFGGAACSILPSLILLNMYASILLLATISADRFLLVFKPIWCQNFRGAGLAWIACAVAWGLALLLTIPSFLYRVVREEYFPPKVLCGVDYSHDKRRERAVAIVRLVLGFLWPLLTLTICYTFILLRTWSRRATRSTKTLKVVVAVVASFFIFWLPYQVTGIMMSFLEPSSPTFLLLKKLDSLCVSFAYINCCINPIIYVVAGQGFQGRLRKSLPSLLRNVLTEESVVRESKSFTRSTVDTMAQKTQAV
Nature of the data set: Binding affinity to C5aR1 receptor (unknown origin) assessed as binding constant. As to conditions: time 10.0 min.

A short description of data set [2]: Passive permeability across apical to basolateral side in dog RRCK cells incubated for 30 mins. In kind it is ADME, cell-based, Canis lupus familiaris, MDCKII-LE. As to conditions: MDCK, read-out: permeability. In a few lines:
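Passive absorptive permeability was measured from the apical to the basolateral side in RRCK cells after a 30 min preincubation. Values are reported as the mean, in 10–6 cm/s.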

As for `CCN1CC[C@H](NC(=O)c2ccnn2-c2ccccc2)C(=O)N[C@@H]([C@@H](C)O)C(=O)N[C@@H](CC(C)C)C(=O)N[C@@H](Cc2ccc(F)cc2)C(=O)N[C@@H](Cc2ccccc2)CC1=O`, the Kb in data set [1] (filed as antagonist) was found to be 54 nM. Besides, in data set [2], the Papp A→B at 0.5 h turned out to be 0.4 ×10⁻⁶ cm/s.

As for `C[C@@H](Cc1ccccc1)C(=O)N[C@H]1CCCN(C)C(=O)[C@H](Cc2ccccc2)NC(=O)[C@H](Cc2ccc(F)cc2)NC(=O)[C@@H](CC2CCCCC2)NC(=O)[C@@H]2CCN2C1=O`, in data set [1] (filed as antagonist), the Kb came to 57.5 nM. The Papp A→B at 0.5 h in data set [2] is 11.1 ×10⁻⁶ cm/s.

With `C[C@@H](Cc1ccccc1)C(=O)N[C@@H]1C(=O)N2CCC[C@H]2C(=O)N[C@H](CC2CCCCC2)C(=O)N[C@@H](Cc2ccc(F)cc2)C(=O)N[C@@H](Cc2ccccc2)C(=O)N2CCC1CC2`, the Kb in data set [1] (filed as antagonist) was determined as 82.8 nM. Also, in data set [2], the Papp A→B at 0.5 h came out at 6.5 ×10⁻⁶ cm/s.

Regarding `C[C@@H](Cc1ccccc1)C(=O)N[C@H]1CCN(C)C(=O)C[C@H](Cc2ccccc2)NC(=O)[C@H](Cc2ccc(F)cc2)NC(=O)[C@@H](CC2CCCCC2)NC(=O)[C@@H]2CCCN2C1=O`, the Kb in data set [1] (filed as antagonist) came out at 5.52 nM. Besides, the Papp A→B at 0.5 h in data set [2] is 5 ×10⁻⁶ cm/s.

Turning to `C[C@@H](Cc1ccccc1)C(=O)N[C@H]1CCCN(C)C(=O)[C@H](Cc2ccccc2)NC(=O)[C@H](Cc2ccc(F)cc2)NC(=O)[C@@H](CC2CCCCC2)NC(=O)[C@H]([C@@H](C)O)NC1=O`, in data set [1] (filed as antagonist), the Kb amounted to 38.9 nM. In data set [2], the Papp A→B at 0.5 h turned out to be 5.5 ×10⁻⁶ cm/s.

Take `CCCC[C@H]1C(=O)N(C)CCC[C@H](NC(=O)[C@@H](C)Cc2ccccc2)C(=O)N2CCC[C@H]2C(=O)N[C@H](CC2CCCCC2)C(=O)N[C@@H](Cc2ccc(F)cc2)C(=O)N1C`: in data set [1], the Kb is over 9500 nM. In addition, the Papp A→B at 0.5 h in data set [2] was determined as 4.2 ×10⁻⁶ cm/s.

Turning to `C[C@@H](Cc1ccccc1)C(=O)N[C@H]1CCN(C)C(=O)C[C@H](Cc2ccccc2)NC(=O)[C@H](Cc2ccc(F)cc2)N(C)C(=O)[C@@H](CC2CCCCC2)NC(=O)[C@@H]2CCCN2C1=O`, the Kb in data set [1] (filed as antagonist) was determined as 127 nM. Besides, in data set [2], the Papp A→B at 0.5 h was 2.1 ×10⁻⁶ cm/s.

In the case of `C[C@@H](Cc1ccccc1)C(=O)N[C@H]1CC[C@H]2CCCN2C(=O)[C@H](Cc2ccccc2)NC(=O)[C@H](Cc2ccc(F)cc2)NC(=O)[C@@H](CC2CCCCC2)NC(=O)[C@@H]2CCCN2C1=O`, the Kb in data set [1] (filed as antagonist) stood at 46.5 nM. The Papp A→B at 0.5 h in data set [2] turned out to be 3.4 ×10⁻⁶ cm/s.

In the case of `C[C@@H](Cc1ccccc1)C(=O)N[C@H]1CCCN(C)C(=O)[C@H](Cc2ccccc2)NC(=O)[C@H](Cc2ccc(F)cc2)NC(=O)[C@@H](CC2CCCCC2)NC(=O)[C@@H]2CCCN2C1=O`, the Kb in data set [1] (filed as antagonist) stood at 36.3 nM. Also, the Papp A→B at 0.5 h in data set [2] stood at 2.6 ×10⁻⁶ cm/s.

As for `CCCC[C@@H]1NC(=O)[C@H](Cc2ccc(F)cc2)N(C)C(=O)[C@@H](CC2CCCCC2)NC(=O)[C@@H]2CCCN2C(=O)[C@@H](NC(=O)[C@@H](C)Cc2ccccc2)CCCN(C)C1=O`, in data set [1], the Kb is over 10000 nM. Further, in data set [2], the Papp A→B at 0.5 h amounted to 2.6 ×10⁻⁶ cm/s.

Consider `CCCC[C@@H]1NC(=O)[C@H](Cc2ccc(F)cc2)NC(=O)[C@@H](CC2CCCCC2)N(C)C(=O)[C@@H]2CCCN2C(=O)[C@@H](NC(=O)[C@@H](C)Cc2ccccc2)CCCN(C)C1=O`, for which, in data set [1], the Kb was over 10000 nM. For the same compound, the Papp A→B at 0.5 h in data set [2] was 4.4 ×10⁻⁶ cm/s.

Values taken from ChEMBL document CHEMBL6127151, “Cyclic Peptide C5aR1 Antagonist Design Using Solution Conformational Analysis Derived from Residual Dipolar Couplings” (ACS Med Chem Lett, 2024).
